{"data": "Published values pooled from the literature", "organism": "Escherichia coli", "observed": "microbial growth", "note": "Compare with care: the assays were run in different laboratories."}
{"Structure (SMILES)": "c1ccc(CSc2nc3ccc(-c4ccccc4)cc3cc2CNCCC2CCN(C3CCCC3)CC2)cc1", "assay": "broth dilution", "MIC": "16 µg/mL"}
{"Structure (SMILES)": "COc1ccc2ccc(O)c(/C=N/[C@H]3CCCC[C@H]3/N=C/c3ccc(-c4ccccc4)cc3O)c2c1", "assay": "broth dilution", "MIC": "> 40 µM"}
{"Structure (SMILES)": "CN(C)[C@@H]1C(O)=C(C(N)=O)C(=O)[C@@]2(O)C(O)=C3C(=O)c4c(O)cccc4[C@@](C)(O)[C@H]3C[C@@H]12", "assay": "broth dilution", "test system": "ATCC25922", "setting": "16 h", "MIC": "3.1 µM"}
{"Structure (SMILES)": "C[C@@H](O)[C@H]1C(=O)N2C(C(=O)O)=C(S[C@@H]3CN[C@H](C(=O)N(C)C)C3)[C@H](C)[C@H]12", "assay": "broth dilution", "test system": "ATCC25922", "MIC": "< 0.5 µg/mL"}
{"Structure (SMILES)": "COc1ccc(N2N=C(C(=O)c3ccc(Nc4cnccn4)cc3)SC2=C(C#N)C#N)cc1", "assay": "broth dilution", "test system": "ATCC10536", "MIC": "6.25 µg/mL"}
{"Structure (SMILES)": "NC[C@H]1O[C@H](O[C@H]2[C@H](O)[C@@H](O[C@H]3O[C@H](CO)[C@@H](O)[C@H](N)[C@H]3O)[C@H](N)C[C@@H]2N)[C@H](N)C[C@@H]1O", "MIC": "≤ 1 µg/mL"}
{"Structure (SMILES)": "N#CC(C#N)=C1SC(C(=O)c2ccc(Nc3cnccn3)cc2)=NN1c1ccccc1", "assay": "broth dilution", "test system": "ATCC10536", "MIC": "50 µg/mL"}
{"Structure (SMILES)": "COc1ccc2ccc(O)c(/C=N/[C@H]3CCCC[C@H]3/N=C/c3c(O)cccc3F)c2c1", "assay": "broth dilution", "MIC": "> 40 µM"}
{"Structure (SMILES)": "CC(=O)OCc1nn(C)c2nc(N)[nH]c(=O)c2c1=O", "assay": "broth dilution", "test system": "BW25113", "setting": "18 h", "MIC": "25 µg/mL"}
{"Structure (SMILES)": "Cc1ccc2[nH]nc(-c3nnc(Nc4ccc(C(F)(F)F)cc4)s3)c2c1", "test system": "ATCC25922", "MIC": "43.3 µg/mL"}
{"Structure (SMILES)": "CCN1CCC(CCNCc2cc3cc(-c4ccccc4)ccc3nc2SCc2ccccc2)CC1", "assay": "broth dilution", "MIC": "8 µg/mL"}
{"Structure (SMILES)": "CC[C@H]1OC(=O)[C@H](C)[C@@H](O[C@H]2C[C@@](C)(OC)[C@@H](O)[C@H](C)O2)[C@H](C)[C@@H](O[C@@H]2O[C@H](C)C[C@H](N(C)C)[C@H]2O)[C@](C)(O)C[C@@H](C)CN(C)[C@H](C)[C@@H](O)[C@]1(C)O", "test system": "ATCC25922", "MIC": "< 98 µg/mL"}
{"Structure (SMILES)": "CN(C)c1cc(NC(=O)CNC(C)(C)C)c(O)c2c1C[C@H]1C[C@H]3[C@H](N(C)C)C(O)=C(C(N)=O)C(=O)[C@@]3(O)C(O)=C1C2=O", "MIC": "≤ 0.5 µg/mL"}
{"Structure (SMILES)": "[H]/N=C(/N)N[C@H]1[C@H](O)[C@@H](O)[C@H](O[C@@H]2O[C@@H](C)[C@](O)(C=O)[C@H]2O[C@@H]2O[C@@H](CO)[C@H](O)[C@@H](O)[C@@H]2NC)[C@@H](N/C(N)=N\\[H])[C@@H]1O", "assay": "broth dilution", "test system": "ATCC25 ATCC25922", "MIC": "20 µg/mL"}
{"Structure (SMILES)": "COc1cc2cc(CNCCC3CCN(C4CCCC4)CC3)c(SCc3ccccc3)nc2c(OC)c1OC", "assay": "broth dilution", "MIC": "> 128 µg/mL"}
{"Structure (SMILES)": "CCOC(=O)C(C)c1n[nH]c2nc(N)[nH]c(=O)c2c1=O (stereo not drawn)", "assay": "broth dilution", "test system": "BW25113", "setting": "18 h", "MIC": "> 100 µg/mL"}
{"Structure (SMILES)": "C[C@@H](O)[C@H]1C(=O)N2C(C(=O)O)=C(S[C@@H]3CN[C@H](C(=O)N(C)C)C3)[C@H](C)[C@H]12", "test system": "ATCC25922", "setting": "drug-resistant strain", "MIC": "0.15 µg/mL"}
{"Structure (SMILES)": "COc1cc2cc(CNCCN3CCN(C)CC3)c(SCc3ccccc3)nc2c(OC)c1OC", "assay": "broth dilution", "MIC": "> 128 µg/mL"}
{"Structure (SMILES)": "O=C(N[C@H](CO)[C@H](O)c1ccc([N+](=O)[O-])cc1)C(Cl)Cl", "assay": "broth dilution", "test system": "ATCC10536", "MIC": "3.12 µg/mL"}
{"Structure (SMILES)": "CCN(CC)c1ccc(C=NC(=O)c2ccc3ccccc3c2)c(O)c1", "assay": "broth dilution", "test system": "ATCC25922", "MIC": "> 256 µg/mL"}
{"Structure (SMILES)": "COc1ccc2ccc(O)c(/C=N/[C@H]3CCCC[C@H]3/N=C/c3ccc(OCCN4CCCCC4)cc3O)c2c1", "assay": "broth dilution", "MIC": "> 40 µM"}
{"Structure (SMILES)": "CCCCCCCCN=c1ccn(CCCCCCCCCCn2ccc(=NCCCCCCCC)cc2)cc1", "MIC": "0.5 µM"}
{"Structure (SMILES)": "Cc1ccc2[nH]nc(-c3nnc(Nc4ccc(O)cc4)s3)c2c1", "test system": "ATCC25922", "MIC": "64.7 µg/mL"}
{"Structure (SMILES)": "CC(C)(O/N=C(\\C(=O)N[C@@H]1C(=O)N2C(C(=O)[O-])=C(C[n+]3ccccc3)CS[C@H]12)c1csc(N)n1)C(=O)O", "MIC": "0.25 µg/mL"}
{"Structure (SMILES)": "CCN(CC)c1ccc(C=NNC(=O)c2ccc(Cl)cc2)c(O)c1", "assay": "broth dilution", "test system": "ATCC25922", "MIC": "> 256 µg/mL"}
{"Structure (SMILES)": "CO[C@H]1/C=C/O[C@@]2(C)Oc3c(C)c(O)c4c(O)c(c(/C=N/N5CCN(C)CC5)c(O)c4c3C2=O)NC(=O)/C(C)=C\\C=C\\[C@H](C)[C@H](O)[C@@H](C)[C@@H](O)[C@@H](C)[C@H](OC(C)=O)[C@@H]1C", "assay": "broth dilution", "MIC": "8 µM"}
{"Structure (SMILES)": "Cc1ccc2[nH]nc(-c3nnc(Nc4ccc(Br)cc4)s3)c2c1", "test system": "ATCC25922", "MIC": "251 µg/mL"}
{"Structure (SMILES)": "CC1(C)S[C@@H]2[C@H](NC(=O)[C@H](N)c3ccccc3)C(=O)N2[C@H]1C(=O)O", "assay": "broth dilution", "test system": "ATCC25922", "MIC": "4 µg/mL"}
{"Structure (SMILES)": "CC(=O)C1=NN(c2ccc([N+](=O)[O-])cc2)C(=C(C#N)C(=O)c2ccc(Nc3cnccn3)cc2)S1", "assay": "broth dilution", "test system": "ATCC10536", "MIC": "6.25 µg/mL"}
{"Structure (SMILES)": "Cc1ccc2[nH]nc(-c3nnc(Nc4cc(Cl)cc(Br)c4)s3)c2c1", "test system": "ATCC25922", "MIC": "228 µg/mL"}
{"Structure (SMILES)": "CO/N=C(\\C(=O)N[C@@H]1C(=O)N2C(C(=O)O)=C(CSc3nc(=O)c(=O)[nH]n3C)CS[C@H]12)c1csc(N)n1", "assay": "broth dilution", "test system": "ATCC25922", "MIC": "16 µg/mL"}
{"Structure (SMILES)": "c1ccc(CSc2nc3ccccc3cc2CNCc2ccc(CN3CCCC3)cc2)cc1", "assay": "broth dilution", "MIC": "> 128 µg/mL"}
{"Structure (SMILES)": "[H]/N=C(\\N/C(=N/[H])NCCCCCCNC(=N)NC(=N)Nc1ccc(Cl)cc1)Nc1ccc(Cl)cc1", "MIC": "0.5 µM"}
{"Structure (SMILES)": "Cc1ccc2[nH]nc(-c3nnc(Nc4ccc([N+](=O)[O-])cc4)s3)c2c1", "test system": "ATCC25922", "MIC": "92.8 µg/mL"}
{"Structure (SMILES)": "C[C@@H](O)[C@H]1C(=O)N2C(C(=O)O)=C(SCCN=CN)C[C@H]12", "MIC": "≤ 0.25 µg/mL"}
{"Structure (SMILES)": "CN1CCN(CCNCc2cc3cc(Br)ccc3nc2SCc2ccccc2)CC1", "assay": "broth dilution", "MIC": "16 µg/mL"}
{"Structure (SMILES)": "CC1(C)S[C@@H]2[C@H](NC(=O)[C@H](N)c3ccccc3)C(=O)N2[C@H]1C(=O)O", "assay": "broth dilution", "test system": "ATCC25922", "setting": "12 h", "MIC": "8 µg/mL"}
{"Structure (SMILES)": "CC(=O)OCC1=C(C(=O)O)N2C(=O)[C@@H](NC(=O)Cc3cccs3)[C@H]2SC1", "assay": "broth dilution", "test system": "ATCC10536", "MIC": "3.12 µg/mL"}
{"Structure (SMILES)": "c1ccc(CSc2nc3ccc(-c4ccccc4)cc3cc2CNCc2ccc(CN3CCCC3)cc2)cc1", "assay": "broth dilution", "MIC": "> 128 µg/mL"}
{"Structure (SMILES)": "Cc1cc(Nc2nnc(-c3n[nH]c4ccc(C)cc34)s2)cc([N+](=O)[O-])c1", "test system": "ATCC25922", "MIC": "166 µg/mL"}
{"Structure (SMILES)": "CN1CCN(CCNCc2cc3ccccc3nc2SCc2ccccc2)CC1", "assay": "broth dilution", "MIC": "64 µg/mL"}
{"Structure (SMILES)": "N#CC(C#N)=C1SC(C(=O)c2ccc(Nc3cnccn3)cc2)=NN1c1ccc([N+](=O)[O-])cc1", "assay": "broth dilution", "test system": "ATCC10536", "MIC": "12.5 µg/mL"}
